The results in this text go back to ChEMBL document CHEMBL5620424, “Design, synthesis and evaluation of novel 2-phenyl-3-(1H-pyrazol-4-yl)pyridine positive allosteric modulators for the M4 mAChR” (Eur J Med Chem, 2023).

Active and inactive are the calls of the source. No cut-off for these calls is given here.

In data set [1] the target is Muscarinic acetylcholine receptor M3 (Homo sapiens) (UniProt P20309). As to the kind of experiment: Positive allosteric modulation at human M3 mAChR expressed in Flp-In-CHO cells at 10 uM incubated for 5 mins by […]. Format: cell-based. Summed up: (§1)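 FlpInCHO cells stably expressing human M1–M5 mAChRs, serum-deprived in HBSS 4 h at 37 °C, then ACh (10 nM–10 μM) with or without modulator at 10 μM for 5 min at 37 °C. Cells lysed and frozen overnight. pERK1/2 measured by AlphaScreen SureFire Ultra, as % of response to 10% FBS.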
Muscarinic acetylcholine receptor M3 (Homo sapiens), sequence (P20309 whole entry, looked up): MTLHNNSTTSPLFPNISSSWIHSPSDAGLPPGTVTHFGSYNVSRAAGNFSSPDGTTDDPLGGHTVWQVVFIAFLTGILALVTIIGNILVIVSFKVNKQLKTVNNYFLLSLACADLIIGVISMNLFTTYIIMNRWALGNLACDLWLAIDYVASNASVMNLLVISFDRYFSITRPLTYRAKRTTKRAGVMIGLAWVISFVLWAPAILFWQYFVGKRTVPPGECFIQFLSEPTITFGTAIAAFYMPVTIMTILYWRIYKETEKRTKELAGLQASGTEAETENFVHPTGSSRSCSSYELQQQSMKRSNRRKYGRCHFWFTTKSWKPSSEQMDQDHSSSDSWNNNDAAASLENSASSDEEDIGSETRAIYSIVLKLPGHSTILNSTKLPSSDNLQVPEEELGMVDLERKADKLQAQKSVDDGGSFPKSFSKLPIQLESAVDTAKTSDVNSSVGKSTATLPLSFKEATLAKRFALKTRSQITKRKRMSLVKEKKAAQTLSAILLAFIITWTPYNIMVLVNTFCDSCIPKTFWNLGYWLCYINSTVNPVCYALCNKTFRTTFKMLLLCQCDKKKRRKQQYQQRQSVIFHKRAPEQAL

The nature of data set [2]: Drug concentration in brain of naive C57BL/6J mouse at 10 mg/kg, ip measured after 20 to 30 mins. Type of data set: ADME, organism-based. The conditions noted are these: in vivo, time 20-30 min, read-out: Ct. The essentials:
(§2)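 Male C57Bl/6J mice, naïve, 10–12 weeks old, dosed i.p. at 10 mg/kg in 10% DMSO, 1.1% Tween 80, 21.8 mM Tris. Blood by cardiac puncture under anaesthesia at 20 or 90 min (n = 2–3 per time point). Brain concentration corrected for compound in brain vasculature. Mean nM ± SEM reported; Kp = Cbrain/Cplasma, reported as a range.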

A short description of data set [3]: Drug concentration in brain of naive C57BL/6J mouse at 10 mg/kg, ip measured after 90 mins. Format: ADME, organism-based. To be noted: read-out: Ct. Summed up: as §2
The nature of data set [4]: Drug concentration in plasma of naive C57BL/6J mouse at 10 mg/kg, ip measured after 90 mins. Type of data set: ADME, organism-based. The essentials: as §2
Data set [5] deals with T1, Muscarinic acetylcholine receptor M4 (Homo sapiens) (UniProt P08173).
T1 sequence (whole entry): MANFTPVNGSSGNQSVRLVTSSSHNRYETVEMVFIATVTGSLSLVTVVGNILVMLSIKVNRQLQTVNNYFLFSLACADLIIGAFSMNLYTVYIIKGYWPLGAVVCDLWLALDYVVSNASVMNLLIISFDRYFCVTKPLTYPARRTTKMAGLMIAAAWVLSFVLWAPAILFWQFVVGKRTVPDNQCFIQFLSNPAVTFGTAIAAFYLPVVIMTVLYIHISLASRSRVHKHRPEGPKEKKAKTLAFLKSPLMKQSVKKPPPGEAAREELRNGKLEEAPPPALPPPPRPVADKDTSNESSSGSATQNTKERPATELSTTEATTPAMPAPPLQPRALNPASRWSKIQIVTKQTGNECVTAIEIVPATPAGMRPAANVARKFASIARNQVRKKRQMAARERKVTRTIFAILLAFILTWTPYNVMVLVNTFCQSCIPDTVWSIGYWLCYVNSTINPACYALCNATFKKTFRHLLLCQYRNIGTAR
As to the kind of experiment: Positive allosteric modulation at human M4 mAChR expressed in Flp-In-CHO cells co-expressing CAMYEL biosensor assessed as efficacy of ACh-mediated cAMP signalling (log tau B) incubated for 5 mins by BRET assay. Type of data set: functional, cell-based. The conditions noted are these: filed as positive allosteric modulator. Summed up:
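CAMYEL-transfected FlpInCHO-hM4 cells (48 h post-transfection) given ACh and modulator concentration ranges in full interaction design, 5 min at 37 °C; BRET read with coelenterazine h. Fit to complete operational model of allosterism and agonism with ACh KA and modulator KB fixed from binding assays. Gives log τB and log αβ. 4–5 experiments in duplicate.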
A general note: BRET reads energy transfer from a luciferase to a nearby fluorophore.

The target in data set [6] is T1, Muscarinic acetylcholine receptor M4 (Homo sapiens). Briefly: Positive allosteric modulation at human M4 mAChR expressed in Flp-In-CHO cells co-expressing CAMYEL biosensor assessed as change in ACh-mediated response incubated for 5 mins by BRET assay. Type of data set: cell-based. To be noted: filed as positive allosteric modulator. The essentials:
(§3)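 FlpInCHO cells stably expressing human M4 mAChR, transiently transfected with CAMYEL cAMP BRET biosensor (60 ng/well, PEI), assayed 48 h later in HBSS pH 7.4. Full ACh concentration-response curve alone or with modulator at 1 or 10 μM, co-added with coelenterazine h (5 μM), 5 min, 37 °C. Three-parameter logistic fit; ACh curve values subtracted from ACh+modulator values. Δbaseline and ΔEmax given as % of maximal ACh response without modulator. 4 experiments in duplicate, SEM pooled.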

A short description of data set [7]: Ratio of drug concentration in brain to plasma of naive C57BL/6J mouse at 10 mg/kg, ip. Type of data set: ADME, organism-based. The conditions noted are these: read-out: BPR. Summed up:
as §2

Data set [8] has as its target T2, Muscarinic acetylcholine receptor M2 (Homo sapiens) (UniProt P08172).
T2 sequence (whole entry): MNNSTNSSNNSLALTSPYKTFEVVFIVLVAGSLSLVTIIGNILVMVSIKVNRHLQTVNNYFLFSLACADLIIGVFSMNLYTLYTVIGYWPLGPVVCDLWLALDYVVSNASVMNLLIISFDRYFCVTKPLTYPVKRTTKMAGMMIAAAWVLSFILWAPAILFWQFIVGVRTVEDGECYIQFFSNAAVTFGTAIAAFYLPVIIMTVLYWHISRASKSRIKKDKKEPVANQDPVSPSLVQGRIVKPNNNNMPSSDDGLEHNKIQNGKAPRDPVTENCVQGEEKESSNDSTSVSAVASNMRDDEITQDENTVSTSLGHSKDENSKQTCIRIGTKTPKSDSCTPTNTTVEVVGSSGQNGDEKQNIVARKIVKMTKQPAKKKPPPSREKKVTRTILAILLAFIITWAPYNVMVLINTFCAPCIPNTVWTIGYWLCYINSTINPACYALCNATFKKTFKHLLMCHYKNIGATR
Briefly: Positive allosteric modulation at human M2 mAChR expressed in Flp-In-CHO cells at 10 uM incubated for 5 mins by […]. Format: cell-based. Summed up: as §1

Data set [9] addresses T1, Muscarinic acetylcholine receptor M4 (Homo sapiens). Briefly: Positive allosteric modulation at Rluc-tagged human M4 mAChR expressed in Flp-In-CHO cells co-expressing eYFP-tagged beta-arrestin 2 assessed as ACh-mediated beta-arrestin 2 recruitment co-operativity (log alpha beta) incubated for 5 mins by luminometry. Type of data set: cell-based. To be noted: filed as positive allosteric modulator. The essentials: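 FlpInCHO cells co-transfected with human M4-Rluc8 (20 ng/well) and β-arrestin-2-eYFP (80 ng/well) using PEI, assayed after 48 h. Coelenterazine h (5 μM) preincubated 5 min, then ACh plus modulator ranges for 5 min at 37 °C; BRET at 475/535 nm. Fit to simplified operational model with slope 1 and KB fixed from binding. 4–5 experiments in duplicate.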
(In general: Activated receptors often draw arrestin, which recruitment assays turn into a signal.)

Data set [10] shares this target. As to the kind of experiment: Positive allosteric modulation at human M4 mAChR expressed in Flp-In-CHO cells assessed as increase in ERK1/2 phosphorylation at 10 uM incubated for 5 mins […]. Format: cell-based. The conditions noted are these: filed as positive allosteric modulator. The essentials:
as §1

The target is the same in data set [11]. As to the kind of experiment: […] human M4 mAChR expressed in Flp-In-CHO cells co-expressing CAMYEL biosensor assessed as change in baseline response at 10 uM incubated for 5 mins by BRET assay relative to control. Format: cell-based. Summed up: as §3
Setting [12] is: filed as positive allosteric modulator.

Consider `Cc1ccc(-c2cnn(CC3CCCC3)c2)c(-c2ccc3c(c2)C(=O)N(C)C3)n1`, for which the result in data set [1] was inactive. Besides, the concentration in data set [2] is 481 nM. In addition, the figures for the concentration at 1.5 h in data set [3] and in data set [4] were 9 nM and 14 nM, respectively. The log(activity) is -0.45 in data set [5] and 1.94 in data set [9]. In addition, the deltapEC50 in data set [6] is 1.48. Besides, in data set [7], the Kp came to 0.1. For the same molecule, the outcome in data set [8] (setting [12]) and in data set [10] was Active. The Activity in [11] (setting [12]) is 103%.
`Cc1ccc(-c2cnn(CC3CCCC3)c2)c(-c2ccc(N)c([N+](=O)[O-])c2)n1`: the result in data set [1] and in [8] was inactive. Besides, the concentration in data set [2] came to 982 nM. In addition, the concentration at 1.5 h in data set [3] is 373 nM; in data set [4], 657 nM. For the same molecule, the log(activity) is -1.29 in [5] and 1.18 in [9]. In addition, the deltapEC50 in data set [6] amounted to 1.27. The Kp in data set [7] was 0.3. Besides, in data set [10], the result was Active. Further, the Activity in data set [11] worked out at 8.48%.
Take `Cc1ccc(-c2cnn(CC3CCCC3)c2)c(-c2ccc(F)c(F)c2)n1`: the outcome in data set [1] and in data set [8] was inactive. In addition, in [2], the concentration was found to be 2140 nM. For the same molecule, the concentration at 1.5 h in data set [3] is 255 nM; in data set [4], 159 nM. The log(activity) in [5] was -0.07; in data set [9], 1.55. In addition, the deltapEC50 in [6] came out at 0.76. For the same molecule, the Kp in data set [7] was found to be 1.6. In addition, the outcome in [10] was Active. Also, in data set [11] (setting [12]), the Activity was determined as 51.4%.
